GPR7 antag – human neuropeptides B/W receptor 1 antagonism | P48145 | GPR7-expressing cells, fluorescence antagonist assay | inhibition, % at 4.4 µM | 1.1% of 290,000 active; in the data active = inhibition above about 16%, passing the limit was not always enough;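 also: cells stimulated with the agonist NPW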
Target sequence (P48145 whole entry, looked up): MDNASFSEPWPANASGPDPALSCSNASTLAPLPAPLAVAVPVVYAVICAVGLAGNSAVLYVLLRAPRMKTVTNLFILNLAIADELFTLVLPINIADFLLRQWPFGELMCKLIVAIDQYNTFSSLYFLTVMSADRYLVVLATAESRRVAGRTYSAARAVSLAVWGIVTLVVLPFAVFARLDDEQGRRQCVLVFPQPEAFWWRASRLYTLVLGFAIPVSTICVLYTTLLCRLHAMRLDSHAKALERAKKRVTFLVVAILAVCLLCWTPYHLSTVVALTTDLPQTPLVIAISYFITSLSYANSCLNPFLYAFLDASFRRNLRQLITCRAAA
NS3 helicase inh – blocks Hepatitis C virus NS3 helicase unwinding | NS3 helicase DNA unwinding, Cy5 molecular beacon fluorescence | inhibition, % at 10.9 µM | 0.56% of 290,000 active | AID 1800;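 active = inhibition above the mean of all tested compounds plus 3 SD, set per campaign, cut at about 35% in these data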
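Measured by: Cy5 fluorescence, 0 and 60 min reads / Assay system: NS3 helicase fragment of HCV / Control set: low DMSO, high thioflavine S at 110 µM / Times: 1 h reaction at 25 °C, ATP-initiated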
ZTA DNA inh – blocks Epstein-Barr virus ZTA, an EBNA-1 counter-screen | P03206 | ZTA-DNA binding, fluorescence polarization | inhibition, % at 11 µM | 0.15% of 320,000 active | AID 2234; in the data active = inhibition above about 33%
Target sequence (P03206 whole entry, looked up): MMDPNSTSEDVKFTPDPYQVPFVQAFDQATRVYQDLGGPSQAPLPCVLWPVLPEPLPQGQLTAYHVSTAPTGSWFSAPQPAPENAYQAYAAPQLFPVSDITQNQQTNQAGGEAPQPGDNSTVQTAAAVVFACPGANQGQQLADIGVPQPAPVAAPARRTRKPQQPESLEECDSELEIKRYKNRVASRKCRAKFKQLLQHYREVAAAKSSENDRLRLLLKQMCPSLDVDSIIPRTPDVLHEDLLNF
EBNA-1 inh – blocks EBNA-1 binding to DNA. 0.34% of 300,000 active. EBNA-1 DNA binding, fluorescence polarization. inhibition, % at 14.8 µM; in the data active = inhibition above about 28%
DNA FID counter-1 – displaces DNA intercalator in HCV helicase counter-screen; DNA fluorescent intercalator displacement, fluorescence; inhibition, % at 7.9 µM; 0.17% of 290,000 active; AID 1845;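 also: higher means more ethidium bromide displaced from hairpin DNA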
NS3 helicase cf – HCV NS3 helicase inhibition, confirmation assay | NS3 helicase DNA unwinding, Cy5 molecular beacon fluorescence | shares compounds with NS3 helicase inh | AID 1943 | inhibition, % at 10.9 µM | 31% of 1,600 active;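 active = inhibition above the mean of all tested compounds plus 3 SD, cutoff set per campaign, cut at about 36% in these data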
DNA FID counter-2 – displaces DNA intercalator in HCV helicase counter-screen; shares compounds with NS3 helicase inh; DNA fluorescent intercalator displacement, fluorescence; inhibition, % at 7.9 µM; 4% of 1,600 active; AID 1945;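 also: higher means more displacement of ethidium bromide from the DNA hairpin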
Large screens that a line does not name were inactive (follow-up assays come after a bar, where shown). The list is not random: actives were taken first. Their share in the collection is about 2%. Rule as the data show it, unless noted: active = inhibition above about 37%; inactive = the rest.

CCOC(=O)c1ccc2c(c1)C1C=CCC1C(C(=O)OCC)N2 (stereo unspecified)	NS3 helicase inh 51 | NS3 helicase cf inactive | DNA FID counter-2 inactive
Cc1noc(/C=C/N(C)C)c1S(=O)(=O)N(C)Cc1ccc(F)cc1	none
CC(=O)c1cccc(N(CC(=O)NC2CCCCC2)C(=O)CNC(=O)c2cccs2)c1	none
COc1cc(CC(CC(=O)O)CC(C)OCc2ccccc2)cc(OC)c1 (stereo unspecified)	NS3 helicase inh 39 | NS3 helicase cf inactive | DNA FID counter-2 inactive
Cc1c(CC(=O)N[C@@H](CCCNC(N)=O)C(=O)O)c(=O)oc2cc3oc4c(c3cc12)CCCC4	none
COc1ccc(C(=O)NNC(=O)Cc2nc3nc(C)cc(C)n3n2)cc1	none
S=c1[nH]nc(-c2ccccc2)n1/N=C/C=C/c1ccco1	NS3 helicase inh 52 | NS3 helicase cf inactive | DNA FID counter-2 inactive
O=C1NC(=S)S/C1=C\c1ccc(SCc2ccccc2)o1	NS3 helicase inh 47 | NS3 helicase cf 81 | DNA FID counter-2 inactive
CCN(CC)c1ccc2nc3c4ccccc4c(=O)cc-3oc2c1	NS3 helicase inh 71 (no result: ZTA DNA inh, EBNA-1 inh) | NS3 helicase cf 101 | DNA FID counter-2 inactive
Cc1ccc(NC(=O)COC(=O)C2CC3C=CC2C3)cc1S(=O)(=O)N1CCCCC1 (stereo unspecified)	NS3 helicase inh 62.3 | NS3 helicase cf inactive | DNA FID counter-2 inactive
Cc1ccc(-c2nc3ccccc3[nH]2)cc1NC(=O)c1ccco1	none
CSc1cccc(CN2CCCC(CNC(=O)c3ccc(F)cc3)C2)c1 (stereo unspecified)	none
CC(C)c1nnc(NC(=O)C2CCCN2C(=O)Nc2cccc(Cl)c2)s1 (stereo unspecified)	none
Cc1cc(N2C(=O)C(O)=C(C(=O)c3ccco3)C2c2cccc(O)c2)no1 (stereo unspecified)	none
CCc1sc(C(C2C(=O)CC(C)(C)CC2=O)C2C(=O)CC(C)(C)CC2=O)cc1[N+](=O)[O-]	NS3 helicase inh 59 | NS3 helicase cf 68 | DNA FID counter-2 inactive
O=C(O)c1ccc(N2C(=O)CC(SC(=NCc3ccc4c(c3)OCO4)Nc3ccccc3)C2=O)cc1 (stereo unspecified)	none
O=C1NC(=S)S/C1=C\c1ccc(SCc2ccco2)o1	NS3 helicase inh 76, ZTA DNA inh 92 | NS3 helicase cf 81 | DNA FID counter-2 inactive
N#Cc1c(C(F)(F)F)cc(-c2ccco2)nc1SCc1ccncc1	NS3 helicase inh 43.8 | NS3 helicase cf inactive | DNA FID counter-2 inactive
Cc1ccc(OCCC(=O)OC(C)C(=O)NC2CC2)cc1 (stereo unspecified)	none (no result: GPR7 antag, NS3 helicase inh, DNA FID counter-1)
CCn1c(SCc2cccc(F)c2)nnc1-c1cccnc1	GPR7 antag 18.6
CCOC(=O)C1CCN(C(=O)c2cccc(S(=O)(=O)N3c4ccccc4CC3C)c2)CC1 (stereo unspecified)	none (no result: GPR7 antag, NS3 helicase inh, EBNA-1 inh, DNA FID counter-1)
OCC[C@H]1C[C@@H](O)[C@H](O)[C@@]2(Cc3ccccc3CO2)O1	none (no result: GPR7 antag, NS3 helicase inh, DNA FID counter-1)
Cc1ccc2nc(N(CCN(C)C)C(=O)/C=C/c3cccs3)sc2c1	none
Cc1ccccc1Cn1c(=O)n(-c2ccccc2)c(=O)c2ccc(C(=O)NCc3ccco3)cc21	none
C=CCOc1ccc(/C=C(\C#N)C(=O)Nc2ccccn2)cc1	none
O=C(CC1CC2CCC1C2)NCCc1ccc(Cl)cc1 (stereo unspecified)	none
O=[N+]([O-])c1cc([N+](=O)[O-])c2cc3ccccc3nc2c1	NS3 helicase inh 36.2 | NS3 helicase cf inactive | DNA FID counter-2 inactive
Cc1cc(-c2nc3c4c5c(sc4[nH]c(=O)n3n2)CCC5)c(C)o1	NS3 helicase inh 41 | NS3 helicase cf 76 | DNA FID counter-2 inactive
COc1ccc(CCNC(=O)c2ccc3nc(-c4ccco4)c(-c4ccco4)nc3c2)cc1OC	NS3 helicase inh 52 | NS3 helicase cf 41 | DNA FID counter-2 inactive
Cc1cc(NC(=O)c2ccc([N+](=O)[O-])cc2Cl)ccc1NC(=O)c1ccco1	NS3 helicase inh 36 | NS3 helicase cf inactive | DNA FID counter-2 inactive
C=C(C)Cn1c(C2CC(=O)N(Cc3ccccc3)C2)nc2ccccc21 (stereo unspecified)	none (no result: GPR7 antag, NS3 helicase inh, DNA FID counter-1)
Cc1cc(C)nc(NS(=O)(=O)c2ccc(NC(=O)c3ccc(N4C(=O)CCC4=O)cc3)cc2)n1	NS3 helicase inh 60 | NS3 helicase cf inactive | DNA FID counter-2 inactive
CSCCC(NC(=O)c1cccc(C)c1)C(=O)Nc1sccc1C(N)=O (stereo unspecified)	NS3 helicase inh 41 | NS3 helicase cf inactive | DNA FID counter-2 inactive
O=C1CCCC(c2ccccc2)N1 (stereo unspecified)	none
O=C(O)c1cc2nc(-c3cccs3)cc(C(F)(F)F)n2n1	NS3 helicase inh 39 | NS3 helicase cf inactive | DNA FID counter-2 inactive
CCOC(=O)C1CCCN(C(=O)/C(=C/c2ccco2)NC(=O)c2ccccc2)C1 (stereo unspecified)	NS3 helicase inh 45 | NS3 helicase cf inactive | DNA FID counter-2 inactive
CCOC(=O)CN1C(=O)S/C(=C/c2ccc(OCc3ccc(C(=O)O)cc3)cc2)C1=O	NS3 helicase inh 42.2 | NS3 helicase cf inactive | DNA FID counter-2 inactive
Nc1c(C(=O)Nc2ccccc2)sc2nc3c(c(-c4ccco4)c12)CCCC3	none
O=C(N/C(=C/c1ccco1)C(=O)N1CCCCCC1)c1ccccc1	none
COc1cc(-c2ccc3c(=O)c4ccccc4n(C)c3c2)cc(OC)c1OC	none
O=S1(=O)CCOCCN1Cc1ccc(Cl)cc1Cl	NS3 helicase inh 37 | NS3 helicase cf inactive | DNA FID counter-2 inactive
Oc1c(Br)cc(Br)c(/C=N/n2c(-c3ccccc3)n[nH]c2=S)c1Br	NS3 helicase inh 39 | NS3 helicase cf 69 | DNA FID counter-2 inactive
COCCN(C(=O)COC(=O)/C=C/c1ccc(OC)c(OC)c1)c1c(N)n(Cc2ccccc2)c(=O)[nH]c1=O	none (no result: GPR7 antag, NS3 helicase inh, DNA FID counter-1)
N=C1/C(=C\c2ccc(-c3ccc(C(=O)O)cc3)o2)C(=O)N=C2SC=C(c3ccccc3)N12	NS3 helicase inh 36 (no result: ZTA DNA inh, EBNA-1 inh) | NS3 helicase cf 73 | DNA FID counter-2 inactive
COc1cccc(NC(=O)COc2cc(O)c3c(c2)OC(C)(C)CC3=O)c1	NS3 helicase inh 83 | NS3 helicase cf inactive | DNA FID counter-2 inactive
COC(=O)c1ccc(Cn2nnc3c(=O)[nH]c(C4CCCN(S(=O)(=O)c5cccc(Cl)c5)C4)nc32)cc1 (stereo unspecified)	NS3 helicase inh 38 | NS3 helicase cf inactive | DNA FID counter-2 inactive
C=CCn1c(SCC(=O)N2CCOCC2)nc2scc(-c3ccco3)c2c1=O	none
Cc1scc(C(=O)N/N=C/c2ccc([N+](=O)[O-])o2)c1C	NS3 helicase inh 43.4 | NS3 helicase cf inactive | DNA FID counter-2 inactive
COc1ccc(CNc2cccc3[nH]c(C(F)(F)F)nc23)cc1OC	NS3 helicase inh 41.5 | NS3 helicase cf inactive | DNA FID counter-2 inactive
O=S(=O)(Nc1ncccn1)c1ccc(NC(=S)NCCc2ccccc2)cc1	none
C/C(CCC(=O)O)=N/Nc1ccc([N+](=O)[O-])cc1[N+](=O)[O-]	none
O=c1c2c3c(sc2n(CCN2CCCCC2)c(=O)n1Cc1ccco1)CCCCC3	none
CCN1CCc2c(sc(NC(=O)c3ccc(S(=O)(=O)N4CCCCCC4)cc3)c2C(=O)NC)C1	none
O=C1NN(c2ccc(Cl)cc2)C(=O)/C1=C\c1ccc(-c2cccc(C(=O)O)c2)o1	NS3 helicase inh 46 (no result: ZTA DNA inh, EBNA-1 inh) | NS3 helicase cf 66 | DNA FID counter-2 inactive

Screening results: PubChem BioAssay, The Scripps Research Institute Molecular Screening Center
